From PubChem
NRP1-CendR mod = modulators of CendR peptide binding to NRP-1, primary screen, biochemical, fluorescence polarization, uHTS; Neuropilin-1 (Homo sapiens), O14786; FAM-RPARPAR peptide binding to NRP-1; inhibition, % at 25 µM; 360,000 compounds, 0.85% hits;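 active = inhibition or corrected inhibition above about 18%, plus a signal ratio from 0.5 to 1.5, limit read from the data, passing the limit was not always enough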
ARFGAP1 inh = inhibitors of rat ARFGAP1 GAP activity, primary screen, biochemical, fluorescence polarization, GDP tracer; ADP-ribosylation factor GTPase-activating protein 1 (Rattus norvegicus), Q62848; Arfgap1-stimulated ARF1 GTP hydrolysis, GDP FP detection; inhibition, % at 16.5 µM; 360,000 compounds, 0.26% hits; AID 651572, 2012;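 active = inhibition above a per-plate limit, mean inhibition of low control wells plus 3 SD, cut at about 25% in these data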;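 note: 0% = DMSO wells with enzyme and 100% = wells lacking Arfgap1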
Target sequence (Q62848 1-136 limits assumed): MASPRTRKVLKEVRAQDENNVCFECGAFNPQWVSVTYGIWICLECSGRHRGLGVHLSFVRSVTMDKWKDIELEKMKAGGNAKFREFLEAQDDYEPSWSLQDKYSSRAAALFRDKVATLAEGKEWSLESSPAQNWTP
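Repeats: one replicate per compound; assay system: rat Arfgap1 catalytic domain, aa 1-136; times: enzyme reaction 120 min at 25 °C after 20 min preincubation; detection: FP of antibody-bound GDP Alexa 633 tracer, ex 620/em 688 nm; benchmarks: high control wells lacking Arfgap1, low control full reaction with DMSO; reagent: human ARF1(Δ1-17)-GTP substrate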
ASAP1 GAP inh = inhibitors of human ASAP1 ArfGAP activity, primary screen, biochemical, fluorescence polarization. ASAP1-stimulated ARF1 GTP hydrolysis, GDP FP detection. inhibition, % at 16.5 µM. 360,000 compounds, 0.19% hits; in the data active = inhibition above about 25%;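 note: 0% = vehicle with enzyme and substrate and 100% = no enzyme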
Target sequence (Q9ULH1 325-724 limits assumed): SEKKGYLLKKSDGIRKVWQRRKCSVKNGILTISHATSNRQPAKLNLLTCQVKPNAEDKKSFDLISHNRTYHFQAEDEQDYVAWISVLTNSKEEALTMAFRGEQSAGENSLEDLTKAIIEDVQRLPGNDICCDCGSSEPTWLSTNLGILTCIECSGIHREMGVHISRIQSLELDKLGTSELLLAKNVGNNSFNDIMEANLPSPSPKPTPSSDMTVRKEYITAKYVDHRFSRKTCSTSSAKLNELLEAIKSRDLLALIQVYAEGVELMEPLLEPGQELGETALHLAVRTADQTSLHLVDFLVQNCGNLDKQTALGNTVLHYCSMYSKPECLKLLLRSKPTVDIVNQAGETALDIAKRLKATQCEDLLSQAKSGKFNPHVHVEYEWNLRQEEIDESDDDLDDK
Granule exo inh = LAMP-1 surface exposure blockers, TALL-104 cells – cell-based, flow cytometry, MLPCN library, primary screen; inhibition, % at 10 µM; TALL-104 LAMP-1 surface exposure; cells stimulated with thapsigargin and PMA; 360,000 compounds, 0.66% hits; AID 651702, 2012;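 active = inhibition above about 55%, limit read from the data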
V-ATPase pH = regulators of yeast V-ATPase proton pumping, primary screen, pHLuorin cytosolic pH fluorescence. S. cerevisiae. response, % at 10 µM. 350,000 compounds, 0.37% hits; in the data active = response mostly above about 7.3%, no sharp cut-off; inactive = mostly below about 5.4%; note: actives read high
* = called active by the depositor. An excerpt weighted towards active compounds, which were near 2.2% of everything screened.

For CN(C)c1ccc(C=c2c3ccccc3n3c2c2c([n+]3C)CCCC2)cc1 the results were NRP1-CendR mod -2.9, ARFGAP1 inh 8.8, ASAP1 GAP inh 11.7, Granule exo inh 70.2* and V-ATPase pH -0.5.
CC(C)CNC(=O)/C=C/C=C/CCCC/C=C/c1ccc2c(c1)OCO2 was read as NRP1-CendR mod 25.2*, ARFGAP1 inh 8.6, ASAP1 GAP inh 11.9, Granule exo inh 10.7 and V-ATPase pH -1.7.
Screening CC(=O)OCCCNc1cc(Sc2ccc(Cl)cc2)c2nonc2c1[N+](=O)[O-] returned NRP1-CendR mod -10.6, ARFGAP1 inh -2.3, ASAP1 GAP inh 13.8, Granule exo inh 63.8* and V-ATPase pH -0.3.
For CCC(=O)Nc1nc2nc(-c3ccccc3)cc(-c3ccccc3)n2n1 the results were NRP1-CendR mod 20.7*, ARFGAP1 inh -2.2, ASAP1 GAP inh 7.5, Granule exo inh -2.8 and V-ATPase pH 1.3.
For Cc1cc(Br)cn2c(Cc3ccccc3C(F)(F)F)c(-c3ccc(F)cc3)nc12 the results were ARFGAP1 inh 1.1 and ASAP1 GAP inh 5.4.
`NC1=C(Cl)C(=O)c2ccc(S(N)(=O)=O)cc2C1=O` gave NRP1-CendR mod 22.8, ARFGAP1 inh 17.3, ASAP1 GAP inh 56.9*, Granule exo inh -4.3 and V-ATPase pH 1.3.
Screening CON(C)C(=O)C(C)(C)CC#CCN(CC#Cc1ccccc1)S(=O)(=O)c1ccc(C)cc1 returned ARFGAP1 inh 12.5 and ASAP1 GAP inh 9.8.
For Cc1cc(SCC(=O)N2CCN(C(=O)c3ccco3)CC2)c(C)cc1Br the results were NRP1-CendR mod 21.8*, ARFGAP1 inh 5.7, ASAP1 GAP inh -8.4, Granule exo inh 5.6 and V-ATPase pH 1.6.
`CCCNC(=O)C1(C)CCN(Cc2cc(C(F)(F)F)ccc2Cl)C1` (configuration not stated) gave NRP1-CendR mod 21.9*, ARFGAP1 inh 12.4, ASAP1 GAP inh 10.1 and Granule exo inh -1.7.
O=C(Cc1cn(Cc2ccccc2)c2ccccc12)Nc1ccc(Oc2cccnc2)cc1 was read as ARFGAP1 inh 2.5 and ASAP1 GAP inh -2.4.
For O=C(/C=C/[C@H]1O[C@@H](n2cnc3c(NC(=O)c4ccccc4)ncnc32)[C@H](O)[C@@H]1O)NCc1ccco1 the results were NRP1-CendR mod 21.7*, ARFGAP1 inh 15.9, ASAP1 GAP inh 10.4 and Granule exo inh -2.0.
For CCCCCCCCN1C(=O)[C@@H](CC(=O)N2CCN(C(=O)OCC)CC2)C[C@@]2(C(=O)OC)C1=C[C@H](C(C)(C)C)O[C@@H]2C the results were ARFGAP1 inh -6.7 and ASAP1 GAP inh 7.4.
For COC(=O)[C@]12C[C@H](CC(=O)NCCCN3CCCC3=O)C(=O)N(CCC3=CCCCC3)C1=C[C@H](COCc1ccccc1)O[C@@H]2C the results were ARFGAP1 inh 0.8 and ASAP1 GAP inh 4.8.
Screening Cc1cc(N2CCN(C(=O)OC(C)(C)C)C[C@@H]2C)ccc1Br returned ARFGAP1 inh -2.1 and ASAP1 GAP inh 11.6.
CC1=C(C(=O)OCC(C)C)C(c2cccc(F)c2)N2C(=O)C(C)SC2=N1 (configuration not stated) was read as NRP1-CendR mod 6.3, ARFGAP1 inh -1.8, ASAP1 GAP inh 0.8, Granule exo inh 59.2* and V-ATPase pH 8.3.
`COc1ccc(OC)c(S(=O)(=O)N(C)CC(=O)N2CCN(c3cccc(Cl)c3)CC2)c1` gave NRP1-CendR mod 18.9*, ARFGAP1 inh -0.1, ASAP1 GAP inh 22.6, Granule exo inh -0.4 and V-ATPase pH 1.1.
CCOc1ccc(-c2n[nH]c(=S)c3ccccc23)cc1 was read as NRP1-CendR mod 4.4, ARFGAP1 inh -4.2, ASAP1 GAP inh -0.5, Granule exo inh -9.9 and V-ATPase pH 1.0.
COc1cccc(CC(NC(C)=O)C(=O)NC2CCN(C(=O)c3ccc(Cl)cc3)CC2)c1 (configuration not stated) was read as NRP1-CendR mod 18.7*, ARFGAP1 inh 3.5, ASAP1 GAP inh 12.2, Granule exo inh -9.2 and V-ATPase pH 0.4.
`Cc1ccc(S(=O)(=O)N(C)c2ccc(C(=O)NCCc3ccccc3)cc2)cc1` gave NRP1-CendR mod 0.7, ARFGAP1 inh -0.4, ASAP1 GAP inh 2.9, Granule exo inh 8.2 and V-ATPase pH 2.7.
Screening C=CCn1c(O)c(C2=c3ccccc3=NC2=O)c2ccccc21 returned NRP1-CendR mod 10.8, ARFGAP1 inh -11.3, ASAP1 GAP inh -3.1, Granule exo inh 62.1* and V-ATPase pH 2.9.
`CCCNC(=O)c1ccc(N2CCC3(CC2)CC(c2ccccc2)=NO3)c([N+](=O)[O-])c1` gave NRP1-CendR mod 0.9, ARFGAP1 inh 5.3, ASAP1 GAP inh 6.6, Granule exo inh -6.0 and V-ATPase pH -8.5.
`CC(=O)N1CCN(S(=O)(=O)c2cccc(C(=O)NNC(=O)Cn3ccc(C(F)(F)F)n3)c2)CC1` gave NRP1-CendR mod 28.2*, ARFGAP1 inh 16.9, ASAP1 GAP inh 10.6, Granule exo inh -1.4 and V-ATPase pH -3.8.
COc1ccc(COc2cc(-c3cccc(OC)c3)nc3ccc(N)cc23)cc1 was read as NRP1-CendR mod -7.6, ARFGAP1 inh 8.0, ASAP1 GAP inh -8.7, Granule exo inh 18.3 and V-ATPase pH 2.7.
O=C(Nc1ccc(Cc2ccncc2)cc1)c1cccc([N+](=O)[O-])c1 was read as NRP1-CendR mod -2.3, ARFGAP1 inh -7.8, ASAP1 GAP inh 8.5, Granule exo inh 12.5 and V-ATPase pH -1.4.
`OC(CN1C2=NCCN2c2ccccc21)c1ccccc1` (configuration not stated) gave NRP1-CendR mod -15.7, ARFGAP1 inh -7.6, ASAP1 GAP inh 1.0, Granule exo inh -0.1 and V-ATPase pH -1.1.
`COc1ccc2c(c1OC)C(=O)OC2Nc1nc(-c2cc3cc([N+](=O)[O-])ccc3oc2=O)cs1` (configuration not stated) gave NRP1-CendR mod -57.9, ARFGAP1 inh 9.4, ASAP1 GAP inh 1.6, Granule exo inh 3.0 and V-ATPase pH 5.7.
COc1ccccc1Nc1nc2nonc2nc1N1CCC(C)CC1 was read as NRP1-CendR mod -5.0, ARFGAP1 inh 6.6, ASAP1 GAP inh -10.9, Granule exo inh -2.7 and V-ATPase pH -1.4.
CCNC(=O)C1(C)CCN(Cc2ccc(C(F)(F)F)cc2)C1 (configuration not stated) was read as NRP1-CendR mod 10.0, ARFGAP1 inh 11.1, ASAP1 GAP inh 1.5 and Granule exo inh 4.2.
`O=C(Nc1ccc(Cl)c(S(=O)(=O)N2CCOCC2)c1)C1=NN(c2ccccc2)C(=O)CC1` gave NRP1-CendR mod 14.6, ARFGAP1 inh -6.3, ASAP1 GAP inh 5.9, Granule exo inh 0.2 and V-ATPase pH 0.7.
Nc1ccc2nc(-c3ccc(-c4nc5ccc(N)cc5[nH]4)cc3)[nH]c2c1 was read as ARFGAP1 inh 24.3 and ASAP1 GAP inh 2.3.
`CC(C)N1CCc2c(sc(NC(=O)c3cc(-c4cccs4)nc4ccccc34)c2C(N)=O)C1` gave NRP1-CendR mod -252.3, Granule exo inh 76.3* and V-ATPase pH -0.5.
